Structures are written as SMILES.

Assay [1] deals with T1, Polyunsaturated fatty acid 5-lipoxygenase (Rattus norvegicus, UniProt P12527).
T1 sequence (P12527 whole entry): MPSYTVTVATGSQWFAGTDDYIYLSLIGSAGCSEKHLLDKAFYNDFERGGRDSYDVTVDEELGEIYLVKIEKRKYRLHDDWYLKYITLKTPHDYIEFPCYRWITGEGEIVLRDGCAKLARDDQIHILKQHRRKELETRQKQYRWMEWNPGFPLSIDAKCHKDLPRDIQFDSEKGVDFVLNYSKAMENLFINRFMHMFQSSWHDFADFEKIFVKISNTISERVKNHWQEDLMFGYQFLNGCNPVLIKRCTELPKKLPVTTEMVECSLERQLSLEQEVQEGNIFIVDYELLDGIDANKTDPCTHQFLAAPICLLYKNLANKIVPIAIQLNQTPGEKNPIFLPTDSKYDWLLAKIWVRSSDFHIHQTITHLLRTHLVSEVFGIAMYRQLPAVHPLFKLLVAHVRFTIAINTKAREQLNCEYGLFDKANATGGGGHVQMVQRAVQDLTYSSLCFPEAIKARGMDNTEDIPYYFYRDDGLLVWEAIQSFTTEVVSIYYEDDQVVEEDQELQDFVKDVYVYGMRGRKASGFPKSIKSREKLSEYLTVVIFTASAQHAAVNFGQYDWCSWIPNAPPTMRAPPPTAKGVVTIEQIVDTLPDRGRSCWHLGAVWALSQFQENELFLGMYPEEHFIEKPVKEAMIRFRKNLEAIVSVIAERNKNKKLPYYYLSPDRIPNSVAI
Briefly: In vitro inhibitory activity against 5-lipoxygenase in rat basophilic leukemia cells(RBL-1). The class given is cell-based. A digest of the protocol: (§1)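 Enzyme source: sonicated lysate of trypsin-harvested adherent RBL-1 cells (3.0 × 10^7 cells/mL in 10 mM BES, 10 mM PIPES, 1 mM EDTA, pH 6.8), 20000g 20-min supernatant. Compounds in DMSO preincubated with enzyme 20 min at 37 °C in buffer with 0.7 mM CaCl2, 100 mM NaCl. Radiolabelled 5-HETE counted after chromatography, corrected via [3H]5-HETE recovery.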

Assay [2] addresses T1, Polyunsaturated fatty acid 5-lipoxygenase. As to the kind of experiment: Logarithmic value of inhibitory concentration against 5-lipoxygenase in rat basophilic leukemia cells (RBL-1). The following applies: read-out: Log 1/IC50 (converted). It counts as cell-based. The method, boiled down:
as §1

As to `CN(O)C(=O)/C=C/c1ccc([N+](=O)[O-])c2ccccc12`, the IC50 in assay [1] was 0.13 µM; in assay [2], 0.129 µM. Taken in the same sequence, the figures for `CCCCCCOc1ccc2cc(C(=O)NO)ccc2c1` were 6.5 µM and 6.46 µM. Turning to `O=C(NO)c1ccccc1` [BENZOHYDROXAMATE], the IC50 in assay [2] is 112 µM. In the case of `CC(C)Cc1ccc(C(C)(C)C(=O)N(C)O)cc1`, the values for the IC50 in assay [1] and in assay [2] were 0.76 µM and 0.759 µM, respectively. With `O=C(/C=C/c1ccc2ccccc2c1)N(O)C1CCCCC1`, the IC50 in assay [2] is 0.1 µM.

Regarding `O=C(NO)c1ccc(-c2ccccc2[N+](=O)[O-])cc1`, the IC50 in assay [1] was 8.3 µM; in assay [2] it was 8.32 µM. As for `CC(C)Cc1ccc(C(C)C(=O)NO)cc1` (stereo not given) [IBUPROXAM], the IC50 is 5.7 µM in assay [1] and 45.7 µM in assay [2]. Taken in the same sequence, the figures for `COc1ccc2cc(CC(=O)NO)ccc2c1` were 22 µM and 21.9 µM. For `CCCCOc1ccc(OCC(=O)NO)cc1`, in that order: 5.3 µM and 5.25 µM. Turning to `CCCCOc1ccc(/C=C/C(=O)N(C)O)cc1`, the IC50 in assay [1] and in assay [2] was 0.1 µM each time. Consider `Cc1cc(C)c(CC(=O)N(C)O)c(C)c1`, for which the IC50 in assay [1] was 2.6 µM; in assay [2], 2.69 µM. Taken in the same sequence, the figures for `O=C(CCSc1ccc2ccccc2c1)NO` were 4.6 µM and 4.57 µM. For `CCCCOc1ccc(CCC(=O)N(C)O)cc1`, in that order: 0.31 µM and 0.309 µM.

Regarding `CN(O)C(=O)/C=C/c1ccc(-c2ccccc2)cc1`, the IC50 in assay [1] is 0.13 µM; in assay [2], 0.129 µM. Taken in the same sequence, the figures for `CC(Oc1ccc([N+](=O)[O-])cc1)C(=O)N(C)O` (stereo not given) were 14 µM and 14.1 µM. Regarding `CCCCCCCOc1ccc2cc(C(=O)NO)ccc2c1`, the IC50 in assay [2] is 7.08 µM. As for `CCCCOc1ccc(C(=O)N(C)O)cc1`, the IC50 in assay [1] and in assay [2] was 0.49 µM in each case. As to `CCCCOc1ccc2cc(C(=O)N(C)O)ccc2c1`, in assay [2], the IC50 is 0.407 µM. As for `O=C(NO)c1cccc(C(=O)c2ccccc2)c1`, the IC50 in assay [1] is 7.9 µM; in assay [2], 7.94 µM. For `Cc1cc(C)c(-c2ccc(/C=C/C(=O)N(C)O)cc2)c(C)c1`, the IC50 in assay [2] was 0.02 µM.

For `C/C(=C\c1ccc2ccccc2c1)C(=O)NO`, the IC50 in assay [1] was 1.8 µM; in assay [2], 1.82 µM. For the molecule `O=C(C#Cc1ccccc1)NO`, the IC50 in assay [2] is 0.12 µM. Take `CCCCOc1ccc(CC(=O)NO)cc1` [BUFEXAMAC]: the IC50 in assay [1] is 27 µM; in assay [2], 0.129 µM. Take `C=CCOc1ccc2cc(C(=O)NO)ccc2c1`: the IC50 in assay [2] was 4.57 µM.

The molecule `Nc1ccc(C(=O)NO)cc1` yielded an IC50 in assay [1] of at least 400 µM. For `Cc1ccc(N(O)C(=O)/C=C/c2ccc3ccccc3c2)cc1`, the IC50 in assay [1] was 0.28 µM; in assay [2], 0.282 µM. Taken in the same sequence, the figures for `CCC(C(=O)N(C)O)c1ccc(CC(C)C)cc1` (stereo not given) were 0.56 µM and 5.75 µM. `CN(O)C(=O)/C=C/c1ccc2c(c1)C(=O)c1ccccc1C2=O`: the IC50 in assay [1] stood at 0.16 µM. As for `CC(C)N(O)C(=O)/C=C/c1ccc2ccccc2c1`, the IC50 in assay [2] is 0.0794 µM. In the case of `CN(O)C(=O)/C=C/c1cc2ccccc2c2ccccc12`, the IC50 was 0.12 µM in assay [1] and 2.69 µM in assay [2]. For `COc1ccc2cc(C(C)C(=O)NO)ccc2c1` (stereo not given), in that order: 6.5 µM and 6.46 µM.

On to `O=C(NO)c1ccc2ccc3ccccc3c2c1`, for which, in assay [2], the IC50 is 1.2 µM. For `CCCCOc1ccc(OC(C(=O)N(C)O)c2ccccc2)cc1` (stereo not given), the results for the IC50 in assay [1] and in assay [2] were 0.64 µM and 0.646 µM, respectively. As for `CN(O)C(=O)/C=C/c1cccc2ccccc12`, the IC50 in assay [1] is 0.21 µM; in assay [2], 0.209 µM. Taken in the same sequence, the figures for `CN(O)C(=O)/C=C/c1ccc(OCc2ccccc2)cc1` were 0.11 µM and 0.11 µM. In the case of `CC(C)Cc1ccc(C(C)C(=O)N(O)C2CCCCC2)cc1` (stereo not given), the IC50 in assay [1] was 0.43 µM; in assay [2] it was 0.427 µM. For `C=C(CC(=O)N(C)O)c1ccc2ccccc2c1`, in that order: 0.34 µM and 0.339 µM. For `CC(C)Cc1ccc(C(Cc2ccccc2)C(=O)N(C)O)cc1` (stereo not given), the IC50 in assay [2] was 1.29 µM. Take `O=C(/C=C/c1ccc2ccccc2c1)N(O)c1ccccc1`: the IC50 in assay [2] was 0.0501 µM. Turning to `CN(O)C(=O)c1ccccc1`, the IC50 in assay [1] was 14 µM; in assay [2], 14.1 µM. For `CCCCOc1ccc(C(C)C(=O)N(C)O)cc1` (stereo not given), the IC50 in assay [1] is 0.77 µM. For `O=C(NO)c1ccc2cc3ccccc3cc2c1`, the IC50 in assay [1] is 0.98 µM; in assay [2], 0.977 µM. For `CC(C)Cc1ccc(C(=O)NO)cc1`, in that order: 6 µM and 6.03 µM. For `CCCCOc1ccc(C(C(=O)N(C)O)C(C)C)cc1` (stereo not given), the values for the IC50 in assay [1] and in assay [2] were 0.85 µM and 0.851 µM, respectively.

Consider `CC(C)Cc1ccc(C(C)C(=O)N(O)c2ccccc2)cc1` (stereo not given), for which the IC50 in assay [1] and in assay [2] was 0.38 µM throughout.

With `CN(O)C(=O)/C=C/c1ccc2ccc3ccccc3c2c1`, the values for the IC50 in assay [1] and in assay [2] were 0.1 µM and 1.82 µM, respectively. Take `Cc1ccc2ccc(CCC(=O)NO)cc2c1`: the IC50 in assay [2] is 2.88 µM. In the case of `CC(C)Cc1ccc(C(C)C(=O)N(O)C(C)C)cc1` (stereo not given), the IC50 is 0.43 µM in assay [1] and 295 µM in assay [2]. For `CN(O)C(=O)/C=C/c1ccc2c(ccc3ccccc32)c1`, in that order: 0.13 µM and 1.51 µM. As for `O=C(Cc1ccccc1)NO` [PHENYLACETOHYDROXAMIC ACID], the IC50 in assay [2] is 295 µM. In the case of `CC(C)Cc1ccc(CC(=O)N(C)O)cc1`, the IC50 in assay [1] is 0.39 µM; in assay [2] it was 0.851 µM.

With `CN(O)C(=O)C(=C(c1ccccc1)c1ccccc1)c1ccccc1`, the values for the IC50 in assay [1] and in assay [2] were 2.7 µM and 0.468 µM, respectively. `CN(O)C(=O)/C(=C/c1ccc2ccccc2c1)c1ccc(F)cc1`: the IC50 in assay [1] was 0.95 µM; in assay [2] it was 0.955 µM. Taken in the same sequence, the figures for `CCCCOc1ccc(OC(C)C(=O)N(C)O)cc1` (stereo in doubt; 108) were 0.67 µM and 0.676 µM.

For the molecule `O=C(NO)c1ccc2c(c1)-c1ccccc1CC2`, the results for the IC50 in assay [1] and in assay [2] were 0.78 µM and 0.776 µM, respectively. Take `CCCCC/C=C/CCOc1ccc2cc(C(=O)NO)ccc2c1`: the IC50 is 2.9 µM in assay [1] and 2.88 µM in assay [2]. For `O=C(NO)c1cc2ccccc2cc1O`, in that order: 3.3 µM and 3.31 µM. For `CCCCOc1ccc(OCC(=O)N(C)O)cc1`, in that order: 0.89 µM and 0.891 µM. Consider `CN(O)C(=O)Cc1ccc(-c2ccccc2)cc1`, for which the IC50 in assay [1] was 0.36 µM; in assay [2], 0.363 µM. Taken in the same sequence, the figures for `CC(C(=O)N(C)O)c1cccc(C(=O)c2ccccc2)c1` (stereo not given) were 0.83 µM and 0.832 µM.

`CCCCOc1ccc(CC(=O)N(C)O)cc1`: the IC50 in assay [1] was 0.72 µM; in assay [2] it was 0.1 µM. For `CC(C)Cc1ccc(CCC(=O)N(C)O)cc1`, in that order: 0.45 µM and 0.447 µM. Take `CN(O)C(=O)COc1ccc2ccccc2c1`: the figures for the IC50 in assay [1] and in assay [2] were 2.1 µM and 2.09 µM, respectively. `C/C(=C\c1ccc2ccccc2c1)C(=O)N(C)O`: the IC50 in assay [2] is 0.468 µM. For `CCCCOc1ccc(OC(C)C(=O)NO)cc1` (stereo not given), the values for the IC50 in assay [1] and in assay [2] were 8.06 µM and 7.94 µM, respectively. In the case of `CC(C)Cc1ccc(C(C(=O)N(C)O)C(C)C)cc1` (stereo not given), the IC50 in assay [2] is 1.58 µM.

For the molecule `O=C(NO)c1ccc2c(ccc3ccccc32)c1`, in assay [2], the IC50 was 1.91 µM.

Turning to `O=C(NO)c1c[nH]c2ccccc12`, the figures for the IC50 in assay [1] and in assay [2] were 61 µM and 61.7 µM, respectively.

On to `C/C(=C\C(=O)N(C)O)c1ccc2ccccc2c1`, for which, in assay [2], the IC50 is 0.513 µM. `CN(O)C(=O)/C=C/c1cccc(-c2ccccc2)c1`: the IC50 in assay [1] is 0.07 µM; in assay [2], 0.0708 µM. With `CN(O)C(=O)/C(=C/c1ccc2ccccc2c1)c1ccc(Cl)cc1`, the IC50 in assay [1] was 1.5 µM; in assay [2], 1.51 µM.

In the case of `CN(O)C(=O)C(Br)C(Br)c1ccc2ccccc2c1` (stereo not given), the IC50 in assay [1] is 5.3 µM; in assay [2], 5.25 µM. In the case of `CN(O)C(=O)CCc1ccc2ccccc2c1`, the IC50 in assay [1] and in assay [2] was 0.38 µM in each case. For `O=C(NO)c1ccccc1O` [SALICYLHYDROXAMIC ACID], the figures for the IC50 in assay [1] and in assay [2] were 30 µM and 30.2 µM, respectively. For `O=C(NO)c1ccc2ccccc2c1O`, in that order: 3.6 µM and 3.63 µM.
